Reference: ChEMBL document CHEMBL1128301, “Cephalosporin derivatives of doxorubicin as prodrugs for activation by monoclonal antibody-beta-lactamase conjugates” (J Med Chem, 1995)

What was measured:
[1] = molecular target: T1, Metallo-beta-lactamase type 2 (Bacillus cereus) (UniProt P14488); assay: The kinetic constant(kcat) value as spectrophotometrically by using Bacillus cereus beta-lactamase (BCbL) enzyme as catalyst
T1 sequence (whole entry): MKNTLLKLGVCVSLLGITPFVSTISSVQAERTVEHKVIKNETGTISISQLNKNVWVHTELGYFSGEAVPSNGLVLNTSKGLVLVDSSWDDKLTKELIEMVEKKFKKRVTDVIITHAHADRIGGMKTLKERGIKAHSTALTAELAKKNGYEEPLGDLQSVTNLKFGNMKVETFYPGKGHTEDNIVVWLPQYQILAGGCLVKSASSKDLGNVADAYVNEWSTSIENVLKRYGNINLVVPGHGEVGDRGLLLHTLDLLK
Procedure, shortened: (§1)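 Spectrophotometric hydrolysis at 23 °C in PBS with 12.5 μg/mL BSA. EClbL was used at 0.1 μg/mL; BCbL and ECbL at 1.0 μg/mL. […] Initial velocities were linear over 1 min.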

[2] = molecular target: Beta-lactamase (Enterobacter cloacae) (UniProt P05364); assay: The kinetic constant(kcat) value as spectrophotometrically by using Enterobacter cloacae P99 beta-lactamase (ECIbL) enzyme as catalyst; procedure, shortened: as §1
Chain of Beta-lactamase (Enterobacter cloacae) (P05364 21-381 limits assumed): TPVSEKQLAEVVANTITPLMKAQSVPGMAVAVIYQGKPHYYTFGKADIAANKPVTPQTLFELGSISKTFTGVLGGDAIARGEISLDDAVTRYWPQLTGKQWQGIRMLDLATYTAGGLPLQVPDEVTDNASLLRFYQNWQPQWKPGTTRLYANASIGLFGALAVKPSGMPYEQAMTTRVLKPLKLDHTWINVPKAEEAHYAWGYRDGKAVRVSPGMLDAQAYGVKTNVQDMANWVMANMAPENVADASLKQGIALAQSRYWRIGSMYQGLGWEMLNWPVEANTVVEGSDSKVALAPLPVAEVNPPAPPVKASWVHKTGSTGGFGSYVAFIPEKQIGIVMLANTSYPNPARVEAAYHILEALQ

[3] = molecular target: Beta-lactamase TEM (Escherichia coli) (UniProt P62593); assay: The kinetic constant(kcat) value as spectrophotometrically by using Escherichia coli TEM-1 beta-lactamase (ECbL) enzyme as catalyst; procedure, shortened: as §1
Chain of Beta-lactamase TEM (Escherichia coli) (P62593 whole entry): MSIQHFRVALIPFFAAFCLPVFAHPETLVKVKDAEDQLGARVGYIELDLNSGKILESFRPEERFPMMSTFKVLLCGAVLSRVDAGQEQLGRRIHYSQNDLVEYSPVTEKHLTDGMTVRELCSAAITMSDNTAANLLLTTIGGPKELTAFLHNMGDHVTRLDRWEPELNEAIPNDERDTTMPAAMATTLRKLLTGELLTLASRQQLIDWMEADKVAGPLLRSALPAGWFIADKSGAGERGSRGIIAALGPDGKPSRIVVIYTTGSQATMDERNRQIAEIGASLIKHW

k cat [1]: 6.6 s⁻¹
k cat [2]: 210 s⁻¹
k cat [3]: 2.8 s⁻¹
Compound: COc1cccc2c1C(=O)c1c(O)c3c(c(O)c1C2=O)C[C@@](O)(C(=O)CO)C[C@@H]3OC1CC(NC(=O)OCC2=C(C(=O)O)N3C(=O)[C@@H](NC(=O)CCCC(=O)O)[C@H]3SC2)C(O)C(C)O1 (stereo partly drawn)
